Tests used:
[1] = molecular target: T1, Retinoic acid receptor RXR-alpha (Homo sapiens, UniProt P19793); assay: Antagonist activity at human RXRalpha expressed in […] cells assessed as inhibition of LG-100268-induced transactivation; assay type: functional, cell-based, HEK293
T1 sequence (P19793 whole entry): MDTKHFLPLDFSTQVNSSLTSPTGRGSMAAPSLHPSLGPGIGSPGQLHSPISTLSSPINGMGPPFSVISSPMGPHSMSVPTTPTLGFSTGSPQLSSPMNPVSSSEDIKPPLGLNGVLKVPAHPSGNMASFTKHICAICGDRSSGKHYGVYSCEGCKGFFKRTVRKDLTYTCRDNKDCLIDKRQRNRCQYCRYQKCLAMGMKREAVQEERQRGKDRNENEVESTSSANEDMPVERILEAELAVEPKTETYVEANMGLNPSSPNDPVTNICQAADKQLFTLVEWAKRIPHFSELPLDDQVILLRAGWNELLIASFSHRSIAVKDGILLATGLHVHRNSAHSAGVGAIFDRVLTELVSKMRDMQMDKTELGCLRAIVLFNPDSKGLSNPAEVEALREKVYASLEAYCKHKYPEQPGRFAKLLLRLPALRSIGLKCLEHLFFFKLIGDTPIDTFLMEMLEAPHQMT

[2] = molecular target: T1, Retinoic acid receptor RXR-alpha; assay: Antagonist activity at human RXRalpha expressed in […] cells assessed as inhibition of 9-cis-retinoic acid-induced transactivation; assay type: functional, cell-based, HEK293
[3] = Bioavailability in rat at 1 mg/kg, iv and 3 mg/kg, po; assay type: ADME, organism-based; details: in vivo
In short: (§1)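 Rats given the compound as a 1 mg/kg intravenous bolus or 3 mg/kg perorally as a suspension. Blood was sampled at various time points up to 24 h, and parent compound levels were measured by LC/MS. Clearance, terminal half-life and steady-state volume of distribution come from the iv profile, Cmax and tmax from the po profile, and bioavailability from comparing iv and po dosing.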

[4] = Tmax in rat at 3 mg/kg, po; assay type: ADME, organism-based; design: dose 3 mg/kg, route oral; details: in vivo; in short: as §1
[5] = Plasma clearance in rat at 1 mg/kg, iv; assay type: ADME, organism-based; design: dose 1 mg/kg, route intravenous; in short: as §1
[6] = Cmax in rat at 3 mg/kg, po; assay type: ADME, organism-based; design: dose 3 mg/kg, route oral; details: in vivo; in short: as §1
[7] = Terminal elimination half life in rat at 1 mg/kg, iv; assay type: ADME, organism-based; design: dose 1 mg/kg, route intravenous; details: in vivo; in short: as §1
[8] = Volume of distribution at steady state in rat at 1 mg/kg, iv; assay type: ADME, organism-based; design: dose 1 mg/kg, route intravenous; details: in vivo, read-out: Vdss; in short: as §1

IC50 [1] [µM]	IC50 [2] [µM]	SMILES	further results
2.9	0.4	CN1c2ccc(NS(=O)(=O)/C=C/c3ccccc3)cc2N=C(c2ccc(C(=O)O)cc2)c2cc3c(cc21)C(C)(C)CCC3(C)C	
2.6	1.4	CN1c2ccc(NS(=O)(=O)c3ccccc3C(F)(F)F)cc2N=C(c2ccc(C(=O)O)cc2)c2cc3c(cc21)C(C)(C)CCC3(C)C	
> 100	> 10	CNc1ccc2c(c1)N=C(c1ccc(C(=O)O)cc1)c1cc3c(cc1N2C)C(C)(C)CCC3(C)C	
2.5	0.47	COc1ccc(S(=O)(=O)Nc2ccc3c(c2)N=C(c2ccc(C(=O)O)cc2)c2cc4c(cc2N3C)C(C)(C)CCC4(C)C)cc1	
0.42	0.22	CCN1c2ccc(NS(=O)(=O)c3ccc(F)cc3)cc2N=C(c2ccc(C(=O)O)cc2)c2cc3c(cc21)C(C)(C)CCC3(C)C	
> 100	> 10	CN1c2ccc(NCc3ccccc3)cc2N=C(c2ccc(C(=O)O)cc2)c2cc3c(cc21)C(C)(C)CCC3(C)C	
0.91	0.37	CCCCS(=O)(=O)Nc1ccc2c(c1)N=C(c1ccc(C(=O)O)cc1)c1cc3c(cc1N2C)C(C)(C)CCC3(C)C	
7.2	2.9	CN1c2ccc(NC(=O)C34CC5CC(CC(C5)C3)C4)cc2N=C(c2ccc(C(=O)O)cc2)c2cc3c(cc21)C(C)(C)CCC3(C)C	
4.4	2.4	CN1c2ccc(NS(C)(=O)=O)cc2N=C(c2ccc(C(=O)O)cc2)c2cc3c(cc21)C(C)(C)CCC3(C)C	
4.1	4.2	CN1c2ccc(NC(=O)c3cccc(C(F)(F)F)c3)cc2N=C(c2ccc(C(=O)O)cc2)c2cc3c(cc21)C(C)(C)CCC3(C)C	
2.5	0.97	CN1c2ccc(NC(=O)Cc3ccccc3)cc2N=C(c2ccc(C(=O)O)cc2)c2cc3c(cc21)C(C)(C)CCC3(C)C	
5.2	6.2	CCCNC(=O)Nc1ccc2c(c1)N=C(c1ccc(C(=O)O)cc1)c1cc3c(cc1N2C)C(C)(C)CCC3(C)C	
6.2	1.3	CN1c2ccc(NS(=O)(=O)c3ccc(-c4ccccc4)cc3)cc2N=C(c2ccc(C(=O)O)cc2)c2cc3c(cc21)C(C)(C)CCC3(C)C	
0.16	0.095	CCN1c2ccc(NS(=O)(=O)c3cccc(C(F)(F)F)c3)cc2N=C(c2ccc(C(=O)O)cc2)c2cc3c(cc21)C(C)(C)CCC3(C)C	bioavailability [3]: 36%; Tmax [4]: 4.7 h; clearance [5]: 0.5 L/h/kg; Cmax [6]: 0.468 µM; half-life [7]: 2.1 h; Vd [8]: 1.2 L/kg
4.1	1.2	CN1c2ccc(NS(=O)(=O)c3cc(C(F)(F)F)cc(C(F)(F)F)c3)cc2N=C(c2ccc(C(=O)O)cc2)c2cc3c(cc21)C(C)(C)CCC3(C)C	
3.4	0.85	CN1c2ccc(NS(=O)(=O)c3cccc4ccccc34)cc2N=C(c2ccc(C(=O)O)cc2)c2cc3c(cc21)C(C)(C)CCC3(C)C	
5.2	1	CN1c2ccc(NS(=O)(=O)Cc3ccccc3)cc2N=C(c2ccc(C(=O)O)cc2)c2cc3c(cc21)C(C)(C)CCC3(C)C	
3.4	3.3	CCCCNC(=O)Nc1ccc2c(c1)N=C(c1ccc(C(=O)O)cc1)c1cc3c(cc1N2C)C(C)(C)CCC3(C)C	
> 100	> 10	CCCCNc1ccc2c(c1)N=C(c1ccc(C(=O)O)cc1)c1cc3c(cc1N2C)C(C)(C)CCC3(C)C	
2	0.9	CN1c2ccc(NC(=O)c3ccccc3)cc2N=C(c2ccc(C(=O)O)cc2)c2cc3c(cc21)C(C)(C)CCC3(C)C	
1.6	1.7	CN1c2ccc(NC(=O)c3ccc(F)cc3)cc2N=C(c2ccc(C(=O)O)cc2)c2cc3c(cc21)C(C)(C)CCC3(C)C	
14	15	CNC(=O)Nc1ccc2c(c1)N=C(c1ccc(C(=O)O)cc1)c1cc3c(cc1N2C)C(C)(C)CCC3(C)C	
3.9	1.8	CCCC(=O)Nc1ccc2c(c1)N=C(c1ccc(C(=O)O)cc1)c1cc3c(cc1N2C)C(C)(C)CCC3(C)C	
2.1	0.25	CCCS(=O)(=O)Nc1ccc2c(c1)N=C(c1ccc(C(=O)O)cc1)c1cc3c(cc1N2C)C(C)(C)CCC3(C)C	

IC50 [1] [µM]	IC50 [2] [µM]	SMILES	further results
0.81	0.13	CCCN1c2ccc(NS(=O)(=O)c3ccc(F)cc3)cc2N=C(c2ccc(C(=O)O)cc2)c2cc3c(cc21)C(C)(C)CCC3(C)C	
1.5	0.48	CN1c2ccc(NS(=O)(=O)c3cccc(C(F)(F)F)c3)cc2N=C(c2ccc(C(=O)O)cc2)c2cc3c(cc21)C(C)(C)CCC3(C)C	
0.84	0.55	CCCN1c2ccc(NS(=O)(=O)CCC)cc2N=C(c2ccc(C(=O)O)cc2)c2cc3c(cc21)C(C)(C)CCC3(C)C	
0.19	0.076	CCCN1c2ccc(NS(=O)(=O)c3cccc(C(F)(F)F)c3)cc2N=C(c2ccc(C(=O)O)cc2)c2cc3c(cc21)C(C)(C)CCC3(C)C	bioavailability [3]: 21%; Tmax [4]: 4 h; clearance [5]: 0.4 L/h/kg; Cmax [6]: 0.519 µM; half-life [7]: 1.8 h; Vd [8]: 1.1 L/kg
2.2	1.1	CN1c2ccc(NS(=O)(=O)c3ccc(C(F)(F)F)cc3)cc2N=C(c2ccc(C(=O)O)cc2)c2cc3c(cc21)C(C)(C)CCC3(C)C	
4.5	1.5	CN1c2ccc(NC(=O)C3CCCCC3)cc2N=C(c2ccc(C(=O)O)cc2)c2cc3c(cc21)C(C)(C)CCC3(C)C	
5.6	1.9	CC(C)C(=O)Nc1ccc2c(c1)N=C(c1ccc(C(=O)O)cc1)c1cc3c(cc1N2C)C(C)(C)CCC3(C)C	
1.3	0.88	CN1c2ccc(NC(=O)Cc3ccc(F)cc3)cc2N=C(c2ccc(C(=O)O)cc2)c2cc3c(cc21)C(C)(C)CCC3(C)C	
7.1	2.2	CCC(=O)Nc1ccc2c(c1)N=C(c1ccc(C(=O)O)cc1)c1cc3c(cc1N2C)C(C)(C)CCC3(C)C	
2.3	1.2	CN1c2ccc(NS(=O)(=O)c3cccc(F)c3)cc2N=C(c2ccc(C(=O)O)cc2)c2cc3c(cc21)C(C)(C)CCC3(C)C	
2.5	2.8	CN1c2ccc(NC(=O)NCc3ccccc3)cc2N=C(c2ccc(C(=O)O)cc2)c2cc3c(cc21)C(C)(C)CCC3(C)C	
0.85	0.14	CCCCS(=O)(=O)Nc1ccc2c(c1)N=C(c1ccc(C(=O)O)cc1)c1cc3c(cc1N2CCC)C(C)(C)CCC3(C)C	
0.32	0.2	CCCCS(=O)(=O)Nc1ccc2c(c1)N=C(c1ccc(C(=O)O)cc1)c1cc3c(cc1N2CC)C(C)(C)CCC3(C)C	
1.7	0.19	CN1c2ccc(NS(=O)(=O)c3ccc(F)cc3)cc2N=C(c2ccc(C(=O)O)cc2)c2cc3c(cc21)C(C)(C)CCC3(C)C	
1.2	0.72	CCN1c2ccc(NC(=O)Cc3ccc(F)cc3)cc2N=C(c2ccc(C(=O)O)cc2)c2cc3c(cc21)C(C)(C)CCC3(C)C	
5.2	1.5	CN1c2ccc(NC(=O)/C=C/c3ccccc3)cc2N=C(c2ccc(C(=O)O)cc2)c2cc3c(cc21)C(C)(C)CCC3(C)C	
1.4	0.51	CN1c2ccc(NS(=O)(=O)c3ccccc3)cc2N=C(c2ccc(C(=O)O)cc2)c2cc3c(cc21)C(C)(C)CCC3(C)C	
4.4	2.3	CN1c2ccc(NS(=O)(=O)c3ccccc3F)cc2N=C(c2ccc(C(=O)O)cc2)c2cc3c(cc21)C(C)(C)CCC3(C)C	
0.57	0.34	CCCS(=O)(=O)Nc1ccc2c(c1)N=C(c1ccc(C(=O)O)cc1)c1cc3c(cc1N2CC)C(C)(C)CCC3(C)C	
2.5	0.43	Cc1ccc(S(=O)(=O)Nc2ccc3c(c2)N=C(c2ccc(C(=O)O)cc2)c2cc4c(cc2N3C)C(C)(C)CCC4(C)C)cc1	
3.9	3.1	CCCN1c2ccc(NC(=O)Cc3ccc(F)cc3)cc2N=C(c2ccc(C(=O)O)cc2)c2cc3c(cc21)C(C)(C)CCC3(C)C	
7.4	7.3	CCNC(=O)Nc1ccc2c(c1)N=C(c1ccc(C(=O)O)cc1)c1cc3c(cc1N2C)C(C)(C)CCC3(C)C	
4.9	0.84	CCS(=O)(=O)Nc1ccc2c(c1)N=C(c1ccc(C(=O)O)cc1)c1cc3c(cc1N2C)C(C)(C)CCC3(C)C	
